Rows were chosen to be rich in hits. Some 1.8% of all compounds tested hit in one or more screens of this group.
M5 PAM: CHRM5 positive allosteric modulation | P08912 | CHO-K1 hM5, Fluo-8 calcium, ACh EC20 PAM; 0% = ACh EC20, 100% = ACh EC100 | activation, % at 3 µM | actives 0.3% (n = 360,000);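 active = activation above the run cutoff, the mean activation of all test compounds plus 3 SD, cut at about 18% in these data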
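Assay system: CHO-K1 hM5 cells. Also added: acetylcholine at EC20 concentration, added after compound. Dosing: 3 µM, single dose. Times: compound preincubation 140 s before EC20 acetylcholine addition. Signal: Fluo-8 calcium fluorescence. Measure: % activation relative to EC20 and EC100 ACh responses. Repeats: singlicate, one well per test compound.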
M5 ag: CHRM5 agonism in calcium assay | CHO-K1 hM5 cells, Fluo-8 calcium fluorescence; 0% DMSO wells, 100% maximal acetylcholine response | activation, % at 3 µM | actives 0.19% (n = 360,000);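 active = activation above the run's mean over test compounds plus 3 SD, cut at about 23% in these data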;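 note: signal is peak over basal fluorescence ratio across the kinetic read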
CHRM4 PAM: CHRM4 positive allosteric modulation | P08173 | CHO-K1 hM4/Gqi5, Fluo-8 calcium fluorescence, ACh EC20; 0% = ACh EC20, 100% = maximal ACh | activation, % at 3 µM | actives 0.4% (n = 360,000) | AID 624126;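 active = activation above its plate's cutoff, the mean activation of sample wells plus 3 SD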
Target sequence (P08173 whole entry, looked up): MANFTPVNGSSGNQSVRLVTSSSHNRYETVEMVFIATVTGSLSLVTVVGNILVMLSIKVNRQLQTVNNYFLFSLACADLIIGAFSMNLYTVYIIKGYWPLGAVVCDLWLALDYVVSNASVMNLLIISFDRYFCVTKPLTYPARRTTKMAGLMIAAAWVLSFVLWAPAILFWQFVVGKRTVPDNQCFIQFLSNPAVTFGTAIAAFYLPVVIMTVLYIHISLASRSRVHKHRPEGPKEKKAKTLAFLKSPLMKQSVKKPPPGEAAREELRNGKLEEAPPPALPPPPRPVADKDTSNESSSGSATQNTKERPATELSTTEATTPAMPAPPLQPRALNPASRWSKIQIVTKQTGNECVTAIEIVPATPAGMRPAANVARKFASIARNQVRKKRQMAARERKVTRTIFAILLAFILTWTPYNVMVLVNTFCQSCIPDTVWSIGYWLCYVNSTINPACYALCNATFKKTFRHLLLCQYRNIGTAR
CHRM4 agonist: agonists of human muscarinic M4 receptor (CHRM4) | CHO-K1 hM4/Gqi5, Fluo-8 calcium fluorescence; vehicle 0%, full acetylcholine response 100% | activation, % at 3 µM | actives 0.14% (n = 360,000) | AID 624127;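 active = activation above the run mean over all test wells plus 3 SD, cut at about 32% in these data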;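 note: peak over basal fluorescence ratio per well then scaled between controls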
M5 antag: blocks acetylcholine activation of human M5 receptor | P08912 | CHO-hM5 cells, Fluo-8 calcium fluorescence, ACh EC80 | inhibition, % at 3 µM | actives 0.59% (n = 360,000);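 active = inhibition above a per-plate cutoff, the mean of that plate's test compounds plus 3 SD, cut at about 27% in these data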
M4 antag: CHRM4 antagonism in calcium assay; actives 0.73% (n = 360,000); inhibition, % at 3 µM; P08173; CHO-hM4 cells, ACh EC80, Fluo-8 calcium fluorescence;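 active = inhibition above its plate's cutoff, the mean inhibition of sample wells plus 3 SD, cut at about 27% in these data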
A number is an active result; - = inactive.

SMILES	M5 PAM	M5 ag	CHRM4 PAM	CHRM4 agonist	M5 antag	M4 antag
O=C(NCc1ccccc1Cl)C1CCCN(c2ncnc3c2nc2n3CCCCC2)C1 (stereo unspecified)	-	-	-	-	-	-
Cc1ccccc1OCCC(=O)Nc1cc(S(=O)(=O)N2CCCCC2)ccc1N1CCN(C)CC1	-	-	-	56	-	-
Cc1cc(/C=C2\SC(=S)N(Cc3ccco3)C2=O)c(C)n1-c1cccnc1	-	-	-	-	-	-
Cc1cc(=O)n2nc(N3CCC(C(=O)NCc4cccc(Br)c4)CC3)sc2n1	-	-	-	-	-	-
Nc1c(C(=O)c2ccc(Cl)cc2)sc2nsc(SCCN3CCOCC3)c12	-	-	-	-	-	-
COc1cc(N(Cc2ccccc2)Cc2ccccc2)c2ncn(C(C)C)c2c1	-	-	-	-	-	-
CC(=O)c1sc(NC(=O)CCS(=O)(=O)c2ccc(F)cc2)nc1C	-	-	-	-	-	-
CC(Oc1ccccc1)c1ccnn1S(=O)(=O)c1ccccc1 (stereo unspecified)	20.3	-	-	-	-	-
C=CCn1c(C)cc(C(=O)CSc2nc3ccccc3c(=O)[nH]2)c1C	-	-	-	-	-	-
CN(C)C(=O)c1ccc(NC(=O)COC(=O)C2(c3ccccc3)CCCC2)cc1	-	-	-	-	-	-
Cc1ccc(C)c2[nH]c(=O)c(CN(Cc3ccc4c(c3)OCO4)Cc3nnnn3Cc3ccco3)cc12	-	-	-	-	-	-
CCN1C(=O)/C(=C/c2ccc(N3CCCC3)cc2)NC1=S	-	96.5	-	58.4	58.9	36.8
O=c1ccc2ccc(O)cc2o1	-	-	-	-	-	-
COC(=O)c1cccc(NC(=O)c2ccc3c(c2)C(=O)N(Cc2cccnc2)C3=O)c1C	-	-	-	-	-	-
COc1ccc(NC(=O)c2cc(=O)c3ccccc3o2)cc1Cl	-	-	23	-	-	-
CCOC(=O)N1CCC(NC2CCCCCCC2)CC1	-	-	-	-	-	47
CCCc1ccc2oc(C(=O)N3CCC(C(N)=O)(N4CCCCC4)CC3)c(C)c2c1	-	-	-	-	-	-
Cc1ccccc1N1CC(=O)N(c2ccccc2C)CC1=O	-	-	20	-	-	-
NC(=O)c1nsc(C(=O)N(c2ccc(F)cc2)C(C(=O)NCC2CCCO2)c2c[nH]c3ccccc23)c1N (stereo unspecified)	-	-	-	-	-	-
Cc1sc2nc(C3CC3)nc(N3CCN(C(=O)c4ccc(Cl)cc4)CC3)c2c1C	-	-	37.2	-	-	-
O=C(Nc1ccc(Cl)c(Cl)c1)O/N=C/c1ccncc1	-	-	-	-	32	-
CS(=O)(=O)N1CCN(C/C=C/c2ccccc2)CC1	-	-	19.4	-	-	-
CCOC(=O)c1ccc(N)cc1	-	-	-	-	-	-
CCCC/C(O)=C1\C(=O)CCCC1=NCCc1c(C)[nH]c2ccccc12	-	-	-	-	-	-
N#Cc1cccc(NC(=O)CSc2ccc3c4c(cccc24)C(=O)c2ccccc2-3)c1	-	-	-	-	33	-
SMILES	M5 PAM	M5 ag	CHRM4 PAM	CHRM4 agonist	M5 antag	M4 antag
COC(=O)[C@@]12C[C@@H](CC(=O)N3CCCC3)C(=O)N(Cc3ccc4c(c3)OCO4)C1=CCC(C)(C)C2	-	-	-	-	-	-
Cc1cc(=O)[nH]c(SCC(=O)/C=C2\N(C)c3ccccc3C2(C)C)n1	-	-	-	-	31	33
Cc1ccc(S(=O)(=O)C=CS(=O)(=O)c2ccc(C)cc2)cc1	-	-	-	-	-	32
N#C/C(=N\Nc1ccc([N+](=O)[O-])cc1)C(N)=S	-	-	-	-	29.7	-
CCCCN(C)C(=O)c1ccc(CS(=O)(=O)c2ccccc2C)o1	-	-	18	-	-	-
CCC(C)NC(=O)c1cnn2c(C)c3c(nc12)CCCC3 (stereo unspecified)	-	-	38.5	-	-	-
Fc1ccccc1NC(=S)N(CCCN1CCOCC1)Cc1cccnc1	-	-	-	-	-	-
